Here are results for three molecules from ChEMBL document CHEMBL1145069, “Stereospecific synthesis of 5-substituted 2-bisarylthiocyclopentane carboxylic acids as specific matrix metalloproteinase inhibitors” (J Med Chem, 2003).

SMILES strings stand for the structures. “And” between values parts separate entries of the source, which are not always exact repeats. Equal values may be shown once. Where only a bound is given, the exact number is not on record here.

Data set [1] in a line: In vivo half life in mice after 50 mg/kg (po) administration. The data set is classed as ADME, organism-based. On the set-up: dose 50 mg/kg. The conditions noted are these: mouse.
The nature of data set [2]: In vivo maximum plasma concentration was determined in mice after 50 mg/kg (ip) administration. The data set is classed as ADME, organism-based. More on the design: route intraperitoneal, dose 50 mg/kg. To be noted: mouse.
Data set [3] relates to Mus musculus. Nature of the data set: Tested for antitumor activity in mice against B16F10 melanoma measured as reduction in number of metastases at 200 mg/kg (po). The data set is classed as functional. The method in brief: (§1)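 B16-F10 cells passaged in vitro, then 2×10^5 cells per mouse injected into the tail vein of B6D2F1 mice in PBS with 0.5% foetal calf serum. 7 mice per group. Dosing i.p. or p.o. 1 h before inoculation, then daily for 3 days (four doses). Lungs collected on day 11 and fixed in Bouin's fluid. Metastases per lung (total and ≥1 mm) given as % of control mean.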

The next data set addresses T1, Interstitial collagenase (Homo sapiens, UniProt P03956).
T1 sequence (P03956 whole entry): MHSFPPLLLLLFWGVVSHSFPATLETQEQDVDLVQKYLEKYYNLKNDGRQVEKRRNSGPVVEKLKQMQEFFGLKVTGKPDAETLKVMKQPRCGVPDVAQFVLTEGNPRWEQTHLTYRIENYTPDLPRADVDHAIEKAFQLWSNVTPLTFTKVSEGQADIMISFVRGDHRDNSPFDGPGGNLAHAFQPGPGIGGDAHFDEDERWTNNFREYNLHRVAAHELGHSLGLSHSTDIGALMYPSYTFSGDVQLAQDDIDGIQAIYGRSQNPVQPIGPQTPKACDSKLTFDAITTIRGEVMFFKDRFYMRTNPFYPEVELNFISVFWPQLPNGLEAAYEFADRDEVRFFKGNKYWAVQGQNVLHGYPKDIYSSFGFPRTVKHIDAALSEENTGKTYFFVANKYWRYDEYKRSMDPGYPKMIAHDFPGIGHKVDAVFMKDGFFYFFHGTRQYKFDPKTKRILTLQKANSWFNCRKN
The data set can be described thus: Inhibitory activity against matrix metalloprotease-1 (MMP1).

Data set [4] deals with Mus musculus. Nature of the data set: Tested for antitumor activity in mice against B16F10 melanoma measured as reduction in number of metastases at 100 mg/kg (ip). The data set is classed as functional. The method in brief: as §1
Data set [5] is described as follows: In vivo half life in mice after 50 mg/kg (ip) administration. The data set is classed as ADME, organism-based. On the set-up: dose 50 mg/kg. The conditions noted are these: mouse.
The nature of data set [6]: In vivo half life in mice after 5 mg/kg (iv) administration. The data set is classed as ADME, organism-based. More on the design: dose 5 mg/kg. To be noted: mouse.
The nature of data set [7]: Bioavailability in mouse (dose 50 mg/kg p.o.). To be noted: in vivo, po. The data set is classed as ADME, organism-based.
Another data set has as its target Collagenase 3 (Homo sapiens, UniProt P45452). Nature of the data set: Inhibitory activity against matrix metalloprotease-13 (MMP13).
Data set [8] addresses 72 kDa type IV collagenase (Homo sapiens, UniProt P08253). Nature of the data set: Inhibitory activity against matrix metalloprotease-2 (MMP2).
For the next data set, the species on record is Rattus norvegicus. The data set can be described thus: In vitro metabolic stability and first pass metabolism was evaluated in rat hepatic microsomes. The data set is classed as ADME, Liver.
Data set [9] can be described thus: Bioavailability in mouse (dose 50 mg/kg i.p.). The conditions noted are these: in vivo, ip. The data set is classed as ADME, organism-based.
A short description of data set [10]: In vivo maximum plasma concentration was determined in mice after 50 mg/kg (po) administration. On the set-up: route oral, dose 50 mg/kg. The data set is classed as ADME, organism-based. The conditions noted are these: mouse.
The species entered for data set [11] is Homo sapiens. Nature of the data set: In vitro metabolic stability and first pass metabolism was evaluated in human hepatic microsomes. The data set is classed as ADME, Liver.
The target of the next data set is Stromelysin-1 (Homo sapiens, UniProt P08254). The data set can be described thus: Inhibitory activity against matrix metalloprotease-3 (MMP3).
Chain of Stromelysin-1 (P08254 whole entry): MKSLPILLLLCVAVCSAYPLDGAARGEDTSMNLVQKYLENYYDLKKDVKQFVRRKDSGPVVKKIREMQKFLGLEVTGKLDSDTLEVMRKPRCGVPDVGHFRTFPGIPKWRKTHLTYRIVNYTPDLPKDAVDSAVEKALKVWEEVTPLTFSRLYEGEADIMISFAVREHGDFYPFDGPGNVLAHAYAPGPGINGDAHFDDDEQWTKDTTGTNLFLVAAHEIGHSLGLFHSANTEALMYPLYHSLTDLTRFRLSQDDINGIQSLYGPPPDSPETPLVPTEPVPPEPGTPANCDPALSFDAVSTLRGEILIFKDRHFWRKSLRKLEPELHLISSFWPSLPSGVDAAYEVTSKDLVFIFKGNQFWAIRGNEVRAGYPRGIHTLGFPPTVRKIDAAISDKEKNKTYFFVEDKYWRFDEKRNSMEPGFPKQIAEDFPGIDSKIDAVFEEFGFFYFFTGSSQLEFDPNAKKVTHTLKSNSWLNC
For data set [12], the species on record is Homo sapiens. The data set can be described thus: In vitro absorption was measured in Caco-2 cell. The data set is classed as ADME.
The test system of data set [13] is Mus musculus. The data set can be described thus: Tested for antitumor activity in mice against B16F10 melanoma measured as reduction in number of metastases at 200 mg/kg (ip). The data set is classed as functional. An outline of the steps: as §1
Data set [14] has as its system Mus musculus. The data set can be described thus: Tested for antitumor activity in mice against B16F10 melanoma measured as reduction in number of metastases at 100 mg/kg (po). The data set is classed as functional. The method in brief: as §1
A short description of data set [15]: In vivo maximum plasma concentration was determined in mice after 5 mg/kg (iv) administration. The conditions noted are these: mouse. The data set is classed as ADME, organism-based. More on the design: route intravenous, dose 5 mg/kg.
Data set [16] has as its target Matrix metalloproteinase-9 (Homo sapiens, UniProt P14780). The data set can be described thus: Inhibitory activity against matrix metalloprotease-9 (MMP9).
Data set [17] deals with Mus musculus. The data set can be described thus: Tested for antitumor activity in mice against B16F10 melanoma measured as reduction in number of metastases at 25 mg/kg (ip). The data set is classed as functional. The method in brief: as §1
The subject of data set [18] is Mus musculus. Nature of the data set: Tested for antitumor activity in mice against B16F10 melanoma measured as reduction in number of metastases at 50 mg/kg (ip). The data set is classed as functional. An outline of the steps:
as §1

Data set [19] can be described thus: Bioavailability determined. The conditions noted are these: eutheria, in vivo. The data set is classed as ADME, organism-based.

Chain of 72 kDa type IV collagenase (P08253 whole entry): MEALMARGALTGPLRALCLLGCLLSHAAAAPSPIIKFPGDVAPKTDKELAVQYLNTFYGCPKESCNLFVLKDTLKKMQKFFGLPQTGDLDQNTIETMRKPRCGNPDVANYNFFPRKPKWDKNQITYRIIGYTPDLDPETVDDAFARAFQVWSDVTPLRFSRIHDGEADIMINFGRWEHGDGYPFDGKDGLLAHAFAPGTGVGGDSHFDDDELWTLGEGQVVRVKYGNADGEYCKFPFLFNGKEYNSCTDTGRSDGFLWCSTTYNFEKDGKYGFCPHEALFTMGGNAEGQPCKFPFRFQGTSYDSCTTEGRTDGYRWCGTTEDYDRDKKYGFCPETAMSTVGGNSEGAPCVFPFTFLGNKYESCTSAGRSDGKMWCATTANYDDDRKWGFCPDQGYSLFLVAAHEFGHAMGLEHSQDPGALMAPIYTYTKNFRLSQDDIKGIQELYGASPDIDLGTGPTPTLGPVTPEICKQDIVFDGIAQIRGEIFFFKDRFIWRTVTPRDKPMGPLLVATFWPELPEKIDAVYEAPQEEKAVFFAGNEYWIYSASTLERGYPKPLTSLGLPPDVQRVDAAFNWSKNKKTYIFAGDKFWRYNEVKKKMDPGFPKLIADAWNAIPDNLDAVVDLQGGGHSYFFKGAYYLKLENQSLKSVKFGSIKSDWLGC
Chain of Matrix metalloproteinase-9 (P14780 whole entry): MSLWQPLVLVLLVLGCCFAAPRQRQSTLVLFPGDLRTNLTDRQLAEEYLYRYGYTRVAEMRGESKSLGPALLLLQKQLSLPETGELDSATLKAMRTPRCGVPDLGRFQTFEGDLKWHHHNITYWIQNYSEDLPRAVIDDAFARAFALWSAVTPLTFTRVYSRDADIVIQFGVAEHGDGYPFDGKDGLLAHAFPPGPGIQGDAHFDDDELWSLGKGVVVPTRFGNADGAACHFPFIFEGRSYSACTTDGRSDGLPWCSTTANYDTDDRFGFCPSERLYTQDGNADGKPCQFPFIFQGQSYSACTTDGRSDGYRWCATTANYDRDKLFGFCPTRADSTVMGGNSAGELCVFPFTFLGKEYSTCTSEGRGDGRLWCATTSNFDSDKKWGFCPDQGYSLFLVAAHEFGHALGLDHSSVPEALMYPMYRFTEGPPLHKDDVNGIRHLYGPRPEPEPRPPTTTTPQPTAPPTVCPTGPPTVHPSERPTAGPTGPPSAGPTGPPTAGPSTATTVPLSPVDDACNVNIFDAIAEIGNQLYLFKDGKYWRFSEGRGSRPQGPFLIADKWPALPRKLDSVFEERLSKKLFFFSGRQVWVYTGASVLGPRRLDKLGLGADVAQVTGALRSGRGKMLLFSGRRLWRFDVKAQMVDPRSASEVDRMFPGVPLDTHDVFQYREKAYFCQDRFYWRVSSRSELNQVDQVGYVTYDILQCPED

Take `O=C(O)[C@H]1[C@H](CN2C(=O)c3ccccc3C2=O)CC[C@@H]1SCCc1ccc(-c2ccc(F)cc2)cc1`: the half-life was 4 h in data set [1], 4 h in data set [5] and 3.5 h in data set [6]. Besides, the Cmax in data set [2] turned out to be 130 µg/mL; in data set [10], 107 µg/mL; in [15] it was 40 µg/mL. The No. of metastases in the data set on Mus musculus [3] is listed as 68; with Mus musculus [4], 32.5; in the data set with Mus musculus [13], 24.5; in the data set on Mus musculus [14], 72. Moreover, the 50% inhibitory concentration (IC50) at Interstitial collagenase stood at 6000 nM; against Collagenase 3 it was 248 nM; in data set [8], 62 nM; against Stromelysin-1, 60 nM; in data set [16], 26 nM. For the same molecule, the bioavailability in data set [7] stood at 93%; in [9], 100%. In addition, the MF in the data set filed under Rattus norvegicus is listed as 55%; in the data set filed under Homo sapiens [11] it was 62%. The molecule also returned an Absorption in the data set filed under Homo sapiens [12] of 90%.
As to `O=C(O)[C@H]1[C@H](Cn2nnc3ccccc3c2=O)CC[C@@H]1Sc1ccc(-c2ccc(Cl)cc2)cc1`, the No. of metastases is 45 in the data set with Mus musculus [17]; 74.5 with Mus musculus [3]; 30 in the data set with Mus musculus [4]; 39 with Mus musculus [18]; 70 with Mus musculus [14]. For the same molecule, the values for the half-life in [1], in data set [5] and in [6] were 3 h, 4 h and 3.4 h, respectively. For the same molecule, the Cmax amounted to 203 µg/mL in data set [2], 93 µg/mL in data set [10] and 40 µg/mL in data set [15]. For the same molecule, the IC50 on Interstitial collagenase was > 100000 nM and 12000 nM. Also, the bioavailability in data set [7] worked out at 69%; in [9] it was 100%. Besides, the figures for the MF in the data set filed under Rattus norvegicus and in the data set listed under Homo sapiens [11] were 74% and 100%, respectively. In the data set filed under Homo sapiens [12], this molecule registered an Absorption of 95%.
Take `O=C(NO)C(CCn1nnc2ccccc2c1=O)CSc1ccc(-c2ccc(Cl)cc2)cc1` (stereo not drawn): the IC50 is greater than 10000 nM against Interstitial collagenase; 1.2 nM against Collagenase 3; 0.06 nM in data set [8]; 10 nM against Stromelysin-1; 0.5 nM in data set [16]. Moreover, the bioavailability in [19] is less than 30%.
